Laboratory results from PMC4474499 (Science Advances, 2015).

Experiments:
TNF-α = TNF-α ELISA in Raw 264.7 cells; type: cell-based; conditions: Mus musculus, RAW264.7, 24 h, read-out: EC50, TNF-α production
Summary of the method: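 RAW 264.7 cells, 1 × 10^6/well in six-well plates, grown 24 h. Medium refreshed (RPMI 1640). Treated 24 h with test compound; 66 nM Pam3CSK4 as positive control. Supernatants frozen at −80°C. TNF-α quantified by sandwich ELISA against recombinant cytokine standards, each sample in triplicate.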

human TLR3 = target: T1, human TLR3 (Homo sapiens, UniProt O15455); test: SEAP reporter gene detection assay in HEK-Blue TLR3 cells; type: cell-based; conditions: 0 to 20 μM, 24 hours
T1 sequence (O15455 24-904): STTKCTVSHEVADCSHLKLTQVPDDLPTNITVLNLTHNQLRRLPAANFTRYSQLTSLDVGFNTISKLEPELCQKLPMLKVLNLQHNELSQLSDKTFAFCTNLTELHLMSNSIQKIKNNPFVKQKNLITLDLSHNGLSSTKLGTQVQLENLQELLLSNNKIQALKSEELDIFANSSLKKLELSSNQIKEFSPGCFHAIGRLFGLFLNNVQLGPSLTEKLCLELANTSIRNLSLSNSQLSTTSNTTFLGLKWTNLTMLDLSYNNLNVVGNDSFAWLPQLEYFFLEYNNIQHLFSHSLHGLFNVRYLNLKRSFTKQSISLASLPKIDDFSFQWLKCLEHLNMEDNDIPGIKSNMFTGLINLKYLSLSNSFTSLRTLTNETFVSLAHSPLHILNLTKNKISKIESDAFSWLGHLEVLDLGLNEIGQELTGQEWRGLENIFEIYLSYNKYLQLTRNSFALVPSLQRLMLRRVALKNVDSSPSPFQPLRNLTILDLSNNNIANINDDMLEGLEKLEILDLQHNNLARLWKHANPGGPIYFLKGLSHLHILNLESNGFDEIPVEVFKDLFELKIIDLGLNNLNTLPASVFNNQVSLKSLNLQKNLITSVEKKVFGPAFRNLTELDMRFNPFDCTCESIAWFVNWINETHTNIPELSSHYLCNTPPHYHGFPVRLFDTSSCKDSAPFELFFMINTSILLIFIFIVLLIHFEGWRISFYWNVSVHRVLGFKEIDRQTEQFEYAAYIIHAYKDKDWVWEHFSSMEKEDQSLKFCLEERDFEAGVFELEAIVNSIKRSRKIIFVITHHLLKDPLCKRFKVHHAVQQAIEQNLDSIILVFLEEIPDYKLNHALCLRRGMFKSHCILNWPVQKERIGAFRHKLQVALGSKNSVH
Summary of the method: (§1)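 HEK 293 cells stably carrying the human TLR and a SEAP reporter, 4 × 10^4/well, grown 24 h. Then 24 h in Opti-MEM/0.5% FBS with test compound. Positive controls: poly(I:C) 0–10.9 μg/ml (TLR3), LPS 0–36.5 ng/ml (TLR4), FLA-BS 0–10 μg/ml (TLR5), R848 0–6 μg/ml (TLR7, TLR8). Supernatant heated 30 min at 65°C, then CSPD substrate added; luminescence read after 20 min.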

human TLR1/2 = human TLR1/2 (Homo sapiens, UniProt O60603+Q15399); test: Competition binding ELISA assay with biotin-labeled Pam3CSK4; conditions: 50 nM (100 ng/ml) Biotin-Pam3, 0 to 7 μM CU-T12-9
Sequence of human TLR1/2 (Q15399 25-580 limits assumed): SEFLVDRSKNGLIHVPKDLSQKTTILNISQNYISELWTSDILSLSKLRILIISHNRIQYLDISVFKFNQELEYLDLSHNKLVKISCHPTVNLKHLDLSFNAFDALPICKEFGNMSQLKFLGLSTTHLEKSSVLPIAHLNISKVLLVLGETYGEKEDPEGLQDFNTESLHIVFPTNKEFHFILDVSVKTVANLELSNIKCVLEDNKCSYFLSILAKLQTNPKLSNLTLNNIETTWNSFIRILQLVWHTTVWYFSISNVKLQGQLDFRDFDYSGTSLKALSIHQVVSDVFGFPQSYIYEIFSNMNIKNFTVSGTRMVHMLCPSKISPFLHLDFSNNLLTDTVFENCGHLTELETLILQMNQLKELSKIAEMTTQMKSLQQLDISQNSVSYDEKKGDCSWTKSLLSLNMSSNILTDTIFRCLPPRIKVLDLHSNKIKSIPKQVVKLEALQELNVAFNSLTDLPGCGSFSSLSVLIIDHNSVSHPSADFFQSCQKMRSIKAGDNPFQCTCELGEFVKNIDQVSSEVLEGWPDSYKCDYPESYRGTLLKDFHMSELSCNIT
Sequence of human TLR1/2 (O60603 21-588 limits assumed): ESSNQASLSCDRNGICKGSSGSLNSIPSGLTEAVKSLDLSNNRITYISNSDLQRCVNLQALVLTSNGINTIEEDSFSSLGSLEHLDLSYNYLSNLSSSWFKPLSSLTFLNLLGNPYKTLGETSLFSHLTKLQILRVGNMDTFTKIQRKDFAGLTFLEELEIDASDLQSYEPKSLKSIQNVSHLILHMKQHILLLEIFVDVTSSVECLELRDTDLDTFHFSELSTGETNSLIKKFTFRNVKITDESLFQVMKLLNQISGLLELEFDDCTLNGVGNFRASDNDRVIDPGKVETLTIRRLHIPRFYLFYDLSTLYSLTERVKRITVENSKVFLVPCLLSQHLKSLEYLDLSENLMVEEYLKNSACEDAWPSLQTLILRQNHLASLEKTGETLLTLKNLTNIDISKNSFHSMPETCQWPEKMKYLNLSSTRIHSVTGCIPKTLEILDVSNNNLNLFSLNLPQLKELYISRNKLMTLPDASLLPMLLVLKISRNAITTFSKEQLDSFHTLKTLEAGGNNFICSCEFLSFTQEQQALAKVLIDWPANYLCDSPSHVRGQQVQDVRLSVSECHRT
Summary of the method: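 Human TLR1 (5 μg/ml) plus TLR2 (4 μg/ml), or BSA, coated in 0.1 M acetate pH 5.0 overnight at 4°C. Blocked with 5% BSA 1 h. Biotin-Pam3CSK4 with or without test compound, 1 h RT. Then streptavidin-HRP (1:2000) 1 h, TMB 10–30 min, stopped with 1 M H3PO4. A450 read, 620 nm reference. Signal at zero compound set as 100%.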

human TLR8 = target: T2, human TLR8 (Homo sapiens, UniProt Q9NR97); test: SEAP reporter gene detection assay in HEK-Blue TLR8 cells; type: cell-based; conditions: 0 to 20 μM, 24 hours
T2 sequence (Q9NR97 27-1041): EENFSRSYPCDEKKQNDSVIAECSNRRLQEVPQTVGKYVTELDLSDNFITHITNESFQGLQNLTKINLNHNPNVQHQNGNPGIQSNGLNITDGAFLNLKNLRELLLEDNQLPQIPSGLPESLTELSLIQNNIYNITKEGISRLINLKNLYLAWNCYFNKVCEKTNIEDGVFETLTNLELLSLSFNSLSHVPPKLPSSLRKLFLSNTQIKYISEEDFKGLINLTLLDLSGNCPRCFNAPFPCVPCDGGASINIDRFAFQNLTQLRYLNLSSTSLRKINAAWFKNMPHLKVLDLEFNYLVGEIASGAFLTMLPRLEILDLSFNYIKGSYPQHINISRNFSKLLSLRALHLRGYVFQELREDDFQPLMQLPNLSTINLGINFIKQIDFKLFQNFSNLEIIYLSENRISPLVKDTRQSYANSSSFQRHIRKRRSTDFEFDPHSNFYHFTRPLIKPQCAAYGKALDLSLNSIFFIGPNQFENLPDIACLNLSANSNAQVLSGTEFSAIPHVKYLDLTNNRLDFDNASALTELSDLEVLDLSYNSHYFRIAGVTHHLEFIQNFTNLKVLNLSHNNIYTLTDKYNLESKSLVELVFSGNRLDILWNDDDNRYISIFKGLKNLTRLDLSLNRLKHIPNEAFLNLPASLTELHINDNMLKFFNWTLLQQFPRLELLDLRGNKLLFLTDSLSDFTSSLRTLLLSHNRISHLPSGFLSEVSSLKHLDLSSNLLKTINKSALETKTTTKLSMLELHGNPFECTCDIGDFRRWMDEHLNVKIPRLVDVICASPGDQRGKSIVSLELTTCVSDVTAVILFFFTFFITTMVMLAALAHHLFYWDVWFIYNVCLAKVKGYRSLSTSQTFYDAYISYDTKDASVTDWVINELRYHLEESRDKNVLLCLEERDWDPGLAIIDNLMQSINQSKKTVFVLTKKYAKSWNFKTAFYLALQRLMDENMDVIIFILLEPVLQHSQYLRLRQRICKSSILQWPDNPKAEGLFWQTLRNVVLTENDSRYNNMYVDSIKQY
Summary of the method: as §1

With `CNc1ccc([N+](=O)[O-])cc1-n1cnc(-c2ccc(C(F)(F)F)cc2)c1` [CU-T12-9, N-methyl-4-nitro-2-(4-(4-(trifluoromethyl)phenyl)-1H-imidazol-1-yl)aniline] the EC50 (TNF-α) was 0.0605 ± 0.017 µM, the “activation of SEAP signaling, TLR3” value (human TLR3) was “not in other TLR-overexpressing cells” and the “competition with Biotin-Pam3 binding to TLR1/2” value (human TLR1/2) was “can compete”. The “activation of SEAP signaling, TLR8” value (human TLR8) was “not in other TLR-overexpressing cells”.
